Laboratory results: ChEMBL document CHEMBL2069168, “Synthesis and biological evaluation of truncated α-galactosylceramide derivatives focusing on cytokine induction profile” (2012)
The source made the active and inactive calls. The rule behind the calls is not given here.

Columns and labels:
[1] = test system: Splenocyte; test: Immunostimulatory activity in C57BL/6 mouse splenocytes assessed as IL-4 release at 100 ng/ml after 72 hrs by ELISA relative to OCH; format: functional
Outline: (§1)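 Splenocytes from female C57BL/6 mice (6–8 weeks) in RPMI1640 with 10% FBS, 5×10^-5 M 2-mercaptoethanol, 1 mM pyruvate, 25 mM HEPES; 5×10^5 cells/well stimulated with glycolipid at 100 ng/ml, 72 h, 37 °C. Supernatant IL-4 and IFN-γ by ELISA; values expressed relative to OCH reference included in every run, mean of at least three experiments.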

[2] = test system: Splenocyte; test: Immunostimulatory activity in C57BL/6 mouse splenocytes assessed as IFN-gamma release at 100 ng/ml after 72 hrs by ELISA relative to OCH; format: functional; outline: as §1
[3] = species on record: Mus musculus; test: Immunostimulatory activity in C57BL/6 mouse splenocytes at 100 ng/ml after 72 hrs assessed as IL-4 secretion
[4] = species on record: Mus musculus; test: Immunostimulatory activity in C57BL/6 mouse splenocytes at 100 ng/ml after 72 hr assessed as IFN-gamma secretion
[5] = test system: Mus musculus; test: Immunosuppressive activity iv in C57BL/6 mouse assessed as inhibition of OCH-induced IL-4 secretion at 0.1 ug/mouse, iv administered 15 mins before OCH challenge; format: functional, organism-based
Outline: (§2)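 Female C57BL/6 mice (9 weeks); glycolipids dissolved in 0.5% DMSO in saline. Test compound given iv via tail vein at 0.1 µg/mouse 15 min before iv OCH (0.1 µg/mouse). Sera taken 3, 6, 9 h after second injection; serum IL-4 and IFN-γ by ELISA. Mean ± SD, N = 4–5; Student's t-test versus vehicle.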

[6] = test system: Mus musculus; test: Immunosuppressive activity iv in C57BL/6 mouse assessed as inhibition of OCH-induced IFN-gamma secretion at 0.1 ug/mouse, iv administered 15 mins before OCH challenge; format: functional, organism-based; outline: as §2
[7] = test system: Dendritic cell; test: Immunostimulatory activity in C57BL/6 mouse dendritic cells assessed as IL-12 secretion at 100 ng/ml by ELISA relative to OCH; format: functional, cell-based
[8] = species on record: Mus musculus; test: Immunostimulatory activity in C57BL/6 mouse natural killer cells assessed as IFN-gamma secretion at 100 ng/ml by ELISA relative to OCH; format: functional

Row | Structure (SMILES) | Activity [1] [%] | Activity [2] [%] | Activity [3] [%] | Activity [4] [%] | other results
1 | CCCCCCCCCCCCCCCCCCCCCCC(=O)N[C@@H](CO[C@H]1O[C@H](CO)[C@H](O)[C@H](O)[C@H]1O)[C@H](O)[C@H](O)CCCCC | 103 | 93 | – | – | –
2 | CCCCCCCCCCCCCCCCCCCCCCCC(=O)N[C@@H](CO[C@H]1O[C@H](CO)[C@H](O)[C@H](O)[C@H]1O)[C@H](O)[C@H](O)CCC | 105 | 96 | – | – | –
3 | CCCCCCCCCCCCCCCCCCCC(=O)N[C@@H](CO[C@H]1O[C@H](CO)[C@H](O)[C@H](O)[C@H]1O)[C@H](O)[C@H](O)CCCCC | 6 | 9 | – | – | –
4 | CCCCCCCCCCCCCCCCCCCCCC(=O)N[C@@H](CO[C@H]1O[C@H](CO)[C@H](O)[C@H](O)[C@H]1O)[C@H](O)[C@H](O)CCCCC | 51 | 46 | – | – | –
5 | CCCCCCCCCCCCCCCCCCCCCCCC(=O)N[C@@H](CO[C@H]1O[C@H](CO)[C@H](O)[C@H](O)[C@H]1O)[C@H](O)[C@H](O)CCCCC | 100 | 100 | 100 | 100 | –
6 | CCCCCCCCCCCCCCCCCCCCCCCC(=O)N[C@@H](CO[C@H]1O[C@H](CO)[C@H](O)[C@H](O)[C@H]1O)[C@H](O)[C@H](O)Cc1ccccc1 | – | – | 211 | 284 | –
7 | CCCCCCCCCCCCCCCCCCCCCCCC(=O)N[C@@H](CO[C@H]1O[C@H](CO)[C@H](O)[C@H](O)[C@H]1O)[C@H](O)[C@H](O)COC | – | – | 86 | 64 | –
8 | CCCCCCCCCCCCCCCCCCCCCCC(=O)N[C@@H](CO[C@H]1O[C@H](CO)[C@H](O)[C@H](O)[C@H]1O)[C@H](O)[C@H](O)CCCC | 97 | 148 | – | – | –
9 | CCCCCCCCCCCCCCCCCCCCCCCC(=O)N[C@@H](CC[C@H]1O[C@H](CO)[C@H](O)[C@H](O)[C@H]1O)[C@H](O)[C@H](O)CCCCC | – | – | 1 | 0 | inhibition [5]: inactive; inhibition [6]: inactive
10 | CCCCCCCCCCCCCCCCCCCCCCCC(=O)N[C@@H](CO[C@H]1O[C@H](CO)[C@H](O)[C@H](O)[C@H]1O)[C@H](O)[C@H](O)COCCC | – | – | 103 | 161 | –
11 | CCCCCCCCCCCCCCCCCCCCCCCC(=O)N[C@@H](CO[C@H]1O[C@H](CO)[C@H](O)[C@H](O)[C@H]1O)[C@H](O)[C@H](O)CC1CCCC1 | – | – | 98 | 74 | –
12 | CCCCCCCCCCCCCCCCCCCCCCCCCC(=O)N[C@@H](CO[C@H]1O[C@H](CO)[C@H](O)[C@H](O)[C@H]1O)[C@H](O)[C@H](O)CCCCC | 129 | 504 | – | – | –
13 | CCCCCCCCCCCCCCCCCCCCCCCCCC(=O)N[C@@H](CO[C@H]1O[C@H](CO)[C@H](O)[C@H](O)[C@H]1O)[C@H](O)[C@H](O)CCCCCCCCCCCCCC [RGI-7000] | 128 | 569 | – | – | –
14 | CCCCCCCCCCCCCCCCCCCCCCCC(=O)N[C@@H](CO[C@H]1O[C@H](CO)[C@H](O)[C@H](O)[C@H]1O)[C@H](O)[C@H](O)CCc1ccccc1 | – | – | 57 | 35 | –
15 | CCCCCCCCCCCCCCCCCCCCCCCC(=O)N[C@@H](CO[C@H]1O[C@H](CO)[C@H](O)[C@H](O)[C@H]1O)[C@H](O)[C@H](O)COCCCCCCCCCCCC | – | – | 78 | 227 | –
16 | CCCCCCCCCCCCCCCCCCCCCCC(=O)N[C@@H](CO[C@H]1O[C@H](CO)[C@H](O)[C@H](O)[C@H]1O)[C@H](O)[C@H](O)CCCCCC | 97 | 113 | – | – | –
17 | CCCCCCCCCCCCCCCCCCCCCCCC(=O)N[C@@H](CO[C@H]1O[C@H](CO)[C@H](O)[C@H](O)[C@H]1O)[C@H](O)[C@H](O)CCCC | 115 | 112 | – | – | –
18 | CCCCCCCCCCCCCCCCCCCCCCCC(=O)N[C@@H](CO[C@H]1O[C@H](CO)[C@H](O)[C@H](O)[C@H]1O)[C@H](O)[C@H](O)COc1ccccc1 | – | – | 99 | 80 | –
19 | CCCCCCCCCCCCCCCCCCCCCCCCCCCC(=O)N[C@@H](CO[C@H]1O[C@H](CO)[C@H](O)[C@H](O)[C@H]1O)[C@H](O)[C@H](O)CCCCC | 178 | 761 | – | – | –
20 | CCCCCCCCCCCCCCCCCCCCCCCCC(=O)N[C@@H](CO[C@H]1O[C@H](CO)[C@H](O)[C@H](O)[C@H]1O)[C@H](O)[C@H](O)CCCCC | 154 | 103 | – | – | –
21 | CCCCCCCCCCCCCCCCCCCCCCCCCC(=O)N[C@@H](CC[C@H]1O[C@H](CO)[C@H](O)[C@H](O)[C@H]1O)[C@H](O)[C@H](O)CCCCCCCCCCCCCC | – | – | – | – | Activity [7]: Active; Activity [8]: Active
22 | CCCCCCCCCCCCCCCCCCCCCCCC(=O)N[C@@H](CO[C@H]1O[C@H](CO)[C@H](O)[C@H](O)[C@H]1O)[C@H](O)[C@H](O)Cc1ccc(C)cc1 | – | – | 78 | 76 | –
